Compound activity from PubChem BioAssay.
ABHD5-PLIN5 inh – ABHD5-PLIN5 interaction inhibitors, primary screen, cell lysate, split luciferase complementation, luminescence; Perilipin-5 (Homo sapiens) + 1-acylglycerol-3-phosphate O-acyltransferase ABHD5 (Homo …; Split G. princeps luciferase complementation, 4 h; inhibition, % at 4 µM; hit rate 0.78% among 360,000; AID 602281, 2012;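 active = inhibition above the mean inhibition across every tested compound plus 3 SD, cut at about 22% in these data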;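 also: 0% = DMSO only wells and the 100% control is not disclosed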
Granule exo inh – LAMP-1 surface exposure blockers, TALL-104 cells – cell-based, flow cytometry, MLPCN library, primary screen; TALL-104 LAMP-1 surface exposure; cells stimulated with thapsigargin and PMA; inhibition, % at 10 µM; hit rate 0.66% among 360,000;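 active = inhibition above about 55%, limit read from the data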
HKDC1 inhibitor – HKDC1 hexokinase inhibitors, primary screen, biochemical, fluorescence, uHTS. inhibition, % at 20 µM. hit rate 0.16% among 340,000. AID 493160, 2011. Q2TB90. recombinant HKDC1, G6PDH/diaphorase resazurin coupled fluorescence;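 active = inhibition above about 35% when tested at 20 µM, limit read from the data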;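 also: plate controls were DMSO wells with enzyme for no effect and DMSO wells lacking enzyme for full effect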
Target sequence (Q2TB90 whole entry, looked up): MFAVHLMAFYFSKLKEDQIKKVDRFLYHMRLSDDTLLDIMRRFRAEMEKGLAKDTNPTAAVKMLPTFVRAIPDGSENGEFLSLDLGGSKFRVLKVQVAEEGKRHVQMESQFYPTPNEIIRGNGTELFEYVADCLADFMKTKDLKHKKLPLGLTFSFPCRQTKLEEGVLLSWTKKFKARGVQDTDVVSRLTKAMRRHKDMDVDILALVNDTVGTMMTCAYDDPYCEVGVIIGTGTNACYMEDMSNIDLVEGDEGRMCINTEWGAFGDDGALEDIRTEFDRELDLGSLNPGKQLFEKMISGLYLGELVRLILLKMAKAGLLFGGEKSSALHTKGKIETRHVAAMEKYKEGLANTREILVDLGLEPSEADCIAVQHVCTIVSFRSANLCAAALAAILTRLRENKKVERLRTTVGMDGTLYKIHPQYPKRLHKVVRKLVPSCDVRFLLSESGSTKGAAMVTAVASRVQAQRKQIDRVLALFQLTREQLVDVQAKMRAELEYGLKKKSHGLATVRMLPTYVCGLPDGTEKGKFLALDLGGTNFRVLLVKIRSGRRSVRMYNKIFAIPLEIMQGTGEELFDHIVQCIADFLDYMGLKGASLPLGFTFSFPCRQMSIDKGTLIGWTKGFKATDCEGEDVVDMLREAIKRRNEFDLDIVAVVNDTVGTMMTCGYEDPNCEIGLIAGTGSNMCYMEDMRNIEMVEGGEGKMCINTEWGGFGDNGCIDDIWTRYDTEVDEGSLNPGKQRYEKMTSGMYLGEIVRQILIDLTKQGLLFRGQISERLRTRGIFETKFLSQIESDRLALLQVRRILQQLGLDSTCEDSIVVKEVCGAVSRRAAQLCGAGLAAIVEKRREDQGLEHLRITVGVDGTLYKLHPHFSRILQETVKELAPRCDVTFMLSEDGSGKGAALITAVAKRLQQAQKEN
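Test system: recombinant HKDC1 (HK5) hexokinase enzyme, produced in-house / Doses: 20 µM test compound, 1% DMSO / Timing: 90 min, room temperature / Detection: G6PDH/diaphorase-coupled fluorescence, 1 mM NADP, 100 µM resazurin, 525/613 nm / Control set: DMSO wells with and without enzyme mix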
PfGluPho inh – PfG6PD enzyme inhibitors, primary screen, biochemical, fluorescence intensity, uHTS; hit rate 0.78% among 350,000; glucose-6-phosphate dehydrogenase-6-phosphogluconolactonase (Plasmodium falciparum 3D7); PfGluPho enzyme, NADPH resazurin-diaphorase fluorescence; inhibition, % at 20 µM;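 active = inhibition reaching at least a set limit at 20 µM in the primary screen, cut at about 59% in these data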;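 also: 0% = DMSO wells with substrate and 100% = DMSO wells lacking glucose-6-phosphate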
PfGluPho conf – PfG6PD inhibitors, hit retest, confirmation, biochemical, fluorescence intensity, single concentration | shares compounds with PfGluPho inh | recombinant PfGluPho, NADPH-diaphorase-resazurin fluorescence | inhibition, % at 20 µM | hit rate 34% among 2,400;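 active = inhibition of at least 50% at 20 µM in any single replicate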;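 also: 0% = DMSO with substrate and 100% = DMSO lacking glucose-6-phosphate substrate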
Diaphorase 10uM – diaphorase inhibitors and chemical oxidizers, confirmation, counter-screen for P. falciparum G6PD inhibitor project, biochemical, fluorescence intensity, 10 µM NADPH; shares compounds with PfGluPho inh; diaphorase-coupled resazurin reduction, NADPH 10 uM; inhibition, % at 20 µM; hit rate 39% among 820; AID 504862, 2011;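 active = average inhibition reaching 50% or more with the compound at 20 µM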;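 also: resorufin red fluorescence formed as diaphorase reduces resazurin using NADPH; 0% = DMSO with enzyme and 100% = DMSO without enzyme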
Diaph ctr 30uM – diaphorase inhibitors and chemical oxidizers, confirmation, counter-screen for P. falciparum G6PD inhibitor project, biochemical, fluorescence intensity, 30 µM NADPH; AID 504863, 2011; Diaphorase/resazurin coupled assay, resorufin fluorescence; inhibition, % at 20 µM; shares compounds with PfGluPho inh; hit rate 29% among 820;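 active = inhibition averaging 50% or more, tested at 20 µM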;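 also: 0% = DMSO with enzyme and 100% = DMSO wells lacking diaphorase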
* marks the source's active call; other numbers are inactive results; · = not tested or not shown. An excerpt weighted towards active compounds, which were near 2.2% of everything screened.

SMILES	ABHD5-PLIN5 inh	Granule exo inh	HKDC1 inhibitor	PfGluPho inh	PfGluPho conf	others
COc1ccccc1/C=N/NC(=O)CC(=O)Nc1ccc(Cl)c(Cl)c1	-0.3	-3.6	4.9	106.3*	43.7
Cc1ccc2nc(N/N=C/c3ccco3)cc(C)c2c1	-4.8	-0.9	0.5	63.8*	27.7
O=c1cc(-c2ccccc2)oc2cc(O)c(O)c(O)c12	-5.3	7.4	9.1	101.8*	94.6*	Diaphorase 10uM=94.0*;Diaph ctr 30uM=80.8*
C=CC[C@H](CC(=O)NCCO)C(=O)N[C@@H](COC(=O)[C@H](CC=C)CC(=O)OC(C)(C)C)Cc1ccccc1	-3.8	-1.9	-8.0	8.4	·
Cc1cccc(/N=C/c2c(O)[nH]c3ccccc23)n1	0.2	-1.6	-3.9	65.0*	15.1
COc1cc(-c2nnc(SCC(=O)N3c4ccccc4Sc4ccccc43)o2)cc(OC)c1OC	-4.0	-0.6	-4.5	-4.7	·
CCN1CCN(C(=O)c2ccc(N3CC4CC(C3)c3cccc(=O)n3C4)c([N+](=O)[O-])c2)CC1 (configuration not stated)	-3.3	-2.2	-2.5	9.7	·
O=C(Nc1ccc2c(c1)CCC2)c1cc2ccccc2o1	-8.9	-5.1	5.4	88.0*	4.7
NNC(=O)CN1C(c2cccc(Cl)c2)=Nc2ccc(Br)cc2C1c1ccccc1 (configuration not stated)	-4.3	-0.1	2.5	27.2	·
COc1ccc(CC(=O)Nc2nc(-c3ccc(F)c(F)c3)cs2)cc1	5.5	36.3	-1.3	23.6	·
CCOc1ccccc1NS(=O)(=O)c1cccs1	-0.1	3.2	-0.9	98.7*	71.7*	Diaphorase 10uM=67.6*;Diaph ctr 30uM=61.2*
Cc1ccc(C(=O)Nc2ccc(O)cc2C(=O)O)cc1	-3.1	4.5	0.2	65.5*	39.2
CCOC(=O)c1sc(NC(=O)C(C)C)c(C#N)c1C	-9.5	-2.4	-17.9	68.1*	34.4
CCN(C(=S)NC(=O)C1CC1)c1ccccc1	-5.6	-5.3	-1.8	8.2	·
CCCCN(C(=O)c1c(CC)noc1C)c1c(N)n(CCC)c(=O)[nH]c1=O	-1.1	-1.2	-4.0	1.1	·
COc1ccc(CCNC(=O)COC(=O)c2sc(C)nc2C)cc1	1.8	-5.5	-1.2	-6.6	·
Cc1ccccc1N=Cc1ccc[nH]1	2.0	-1.3	-2.8	-6.4	·
Cc1ccc2nc3sc(C(=O)N4CCOCC4)c(N)c3cc2c1	-9.7	-4.6	2.9	83.8*	52.2*	Diaphorase 10uM=60.9*;Diaph ctr 30uM=39.7
CCOC(=O)/C(=N/Nc1ccccc1)N1CCCc2ccccc21	-3.1	-7.2	0.1	94.9*	33.2
O=C(Nc1nnc(CSCc2ccccc2F)s1)c1cccc([N+](=O)[O-])c1	10.2	-3.3	-1.0	61.1*	42.8
CN(C)CCCNc1ncnc2sc(-c3ccccc3)cc12	5.6	8.1	-8.6	5.0	·
O=C(CCC(=O)Nc1ccccc1)NNS(=O)(=O)c1ccccc1[N+](=O)[O-]	1.8	6.4	-9.3	-0.6	·
CC(C)CNC(=O)CN(c1cccc(Cl)c1)S(C)(=O)=O	-3.9	17.5	6.4	-5.3	·
